Assay results published in ChEMBL document CHEMBL1789904, “Imaging of Plasmodium liver stages to drive next-generation antimalarial drug discovery” (Science, 2011).

System: Plasmodium yoelii
Assay: NOVARTIS: Antimalarial liver stage activity measured as reduction in Plasmodium yoelii schizont area in HepG2-A16-CD81 cells by immuno-fluorescence, and median schizont size at 10uM compound concentration
Assay type: functional, organism-based
Conditions: for IC50: Plasmodium yoelii, HepG2-A16-CD81
Outline: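 Host and parasite nuclei stained with Hoechst 33342, parasites with αPyHSP70 antibody; 25 images per well by high-content imaging; median parasite (schizont) area measured by automated image analysis, ~50 schizonts per experiment, two or more independent experiments.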

SMILES	Schizont size [um]	IC50 [nM]
O=C(Nc1ccc(Oc2cccc(Oc3ccc(NC(=O)c4ccc(Br)o4)cc3)c2)cc1)c1ccc(Br)o1	18.79	433
CC[n+]1c(/C=C/N(C)c2ccccc2)n(-c2ccccc2)c2ccc(-c3nc4ccccc4s3)cc21	20.14	14
Br.O=C(Cn1ccc(=NCc2ccccc2)cc1)c1ccc(I)cc1	44.99	825
Cc1ccc(-c2cn3c([n+]2-c2ccccc2)SCC3)cc1.[Br-]	62.52	1090
C/C=C/[P+](c1ccccc1)(c1ccccc1)c1ccccc1	26.09	49.4
CCN(CC)CCCN(Cc1cc2ccc(C)cc2[nH]c1=O)C(=S)Nc1cccc(Cl)c1	58.76	448
CC(C)NC(=O)c1cc(NC(=O)c2cccs2)ccc1N1CCc2ccccc2C1	26.93	74.8
CCOC(=O)c1cn(CC)c2cc(N(C)CCc3ccc(OC)c(OC)c3)c(F)cc2c1=O	23.69	42.1
Cc1nc2ccccc2c(O)c1CC=C(Cl)Cl	43.21	130
CC(c1nc2ccccc2c(=O)n1C)N1CCN(C(=O)C(C)(C)C)CC1 (configuration not stated)	–	492
CC[n+]1c(C=C2C=CN(C)C=C2)ccc2cc(C)ccc21.[I-]	25.57	170
O=c1c2c([nH]c3ccccc13)CCCC2	39.45	500
Cl.Nc1ccc(N2CCCCCC2)cc1	77.66	1950
Cc1ccnc(NC(c2ccc3ccccc3c2)c2ccc3cccnc3c2O)c1 (configuration not stated)	26.72	556
OC1=C2C(=Nc3ccccc3SC2c2ccco2)c2ccccc21 (configuration not stated)	31.63	113
CC[n+]1c(C=C2C=C(C)OC(C)=C2)sc2ccccc21.[Cl-]	25.36	245
CCc1noc(C)c1C(=O)NCCN1Cc2ccccc2OC(c2ccsc2)C1 (configuration not stated)	227.75	> 10000
CCOC(=O)C1=C(C)NC2=C(C(=O)C(C(=O)OCC)C(c3ccc(OC)cc3)C2)C1c1ccc(OC)c(OC)c1 (configuration not stated)	86.53	240
Oc1cccc2ccc[n+](CC(O)Cn3c4ccccc4c4ccccc43)c12.[Cl-] (configuration not stated)	49.37	311
CCCCC(CC)C(=O)N1CCN(C(CC)c2nc3ccccc3c(=O)n2C)CC1 (configuration not stated)	–	231
NC(Cc1ccccc1)C(=O)N1CCn2c(nc(-c3ccccc3)c2Nc2ccc3c(c2)OCO3)C1 (configuration not stated)	–	1.85
CCN(CC)CCCNc1nc2cc(OC)c(OC)cc2c2nc(-c3ccccc3)nn12	52.61	327
c1ccc(Nc2ccnc(Nc3ccccc3)n2)cc1	92.37	1480
CN(Cc1ccccc1)C(=O)CSc1nc(NCc2ccccc2)c2ccccc2n1	67.84	7.13
Cc1ccc(Nc2nc(NCc3ccccc3)c3ccccc3n2)cc1	31.73	278
COc1cccc(C(=O)NC(c2ccccc2OC)c2cc(Cl)c3cccnc3c2O)c1 (configuration not stated)	20.25	544

SMILES	Schizont size [um]	IC50 [nM]
[I-].c1ccc(CSc2scnc2[P+](c2ccccc2)(c2ccccc2)c2ccccc2)cc1	21.61	68.5
FC(F)(F)c1ccccc1NC(=S)N1CCCN(c2nc3ccc(Cl)cc3s2)CC1	91.85	1620
Cn1cnnc1SCC(=O)Nc1ccccc1C(F)(F)F	204.16	> 10000
CCC(Sc1nnc(-c2ccc(C)cc2)c(-c2ccc(C)cc2)n1)C(=O)NCCOC (configuration not stated)	42.59	303
CC[C@H]1CN2CCc3cc(OC)c(OC)cc3[C@@H]2C[C@@H]1C[C@H]1NCCc2cc(OC)c(OC)cc21 [EMETINE]	26.51	7.49
COC(OC)C(C)=NNC(N)=S	78.8	4.93
c1ccc(OCCOc2ccc(Nc3c4ccccc4nc4ccccc34)cc2)cc1	41.33	559
CCN1C=C(c2ccc(C)cc2)S/C1=C\c1sc2ccccc2[n+]1C	37.89	4.5
O=C(c1cccc([N+](=O)[O-])c1)c1ccc(Cl)c(Cl)c1	108.65	3810
Cc1cc(NC(c2cccc(Br)c2)c2ccc3cccnc3c2O)no1 (configuration not stated)	16.28	147
O=C1Nc2ccccc2C12Nc1ccccc1-c1nc3ccccc3n12 (configuration not stated)	165.43	> 10000
Fc1ccc(-c2cn3c([n+]2-c2ccccc2)SCC3)cc1.[Br-]	131.2	> 4300
COc1ccccc1CNC(=O)c1nn(-c2ccc(Cl)cc2)c(=O)c2ccccc12	–	> 10000
CCCCCc1c(C)c(C#N)c2nc3ccccc3n2c1NCCN(CC)CC	74	702
CCc1ccccc1N=C1c2c(cccc2[N+](=O)[O-])C(=O)C1C(C)=O (configuration not stated)	83.4	2030
CCN(CC)c1ccc(NC(=O)c2cccs2)cc1	54.07	396
CCCCSc1oc(C)nc1[P+](c1ccccc1)(c1ccccc1)c1ccccc1	22.13	82.1
COC(=O)c1ccc(C2C3=C(O)CC(c4ccco4)CC3=Nc3ccccc3N2C(=O)c2ccccc2)cc1 (configuration not stated)	140.38	> 4780
COc1ccc(C(NC(=O)c2cccnc2)c2cc(Cl)c3cccnc3c2O)cc1 (configuration not stated)	21.08	542
O=C(NC(=C(Cl)Cl)[P+](c1ccccc1)(c1ccccc1)c1ccccc1)c1ccc(F)cc1	26.93	14.5
Nc1cccc(C(=O)Nc2ccc(Oc3cccc(Oc4ccc(NC(=O)c5cccc(N)c5)cc4)c3)cc2)c1	90.81	1760
CCOC(=O)c1cnc2ccc(OC)cc2c1Cl	31	410
CCN(c1ccccc1)S(=O)(=O)c1ccc(F)c(C(=O)Nc2c(C)cccc2C)c1	234.32	> 10000
COc1ccc2nc(C)cc(Nc3ccc(Cl)c(Cl)c3)c2c1	39.25	438
Cc1ccccc1N=Nc1ccc(NC(=O)c2ccco2)c(C)c1	51.87	300
OC1=C2C(=Nc3ccccc3SC2c2ccc(Br)cc2)c2ccccc21 (configuration not stated)	34.03	327

SMILES	Schizont size [um]	IC50 [nM]
O=C(Nc1ccc(-c2nc3cc(NC(=O)c4cccc([N+](=O)[O-])c4)ccc3[nH]2)cc1)c1cccc([N+](=O)[O-])c1	101.45	> 940
CCCCCCOc1ccc(C(C)=NNC2=NCCN2)cc1[N+](=O)[O-]	60.96	784
O=C(c1cccs1)N1CCN(c2ccc([N+](=O)[O-])c(NC3CC3)c2)CC1	83.6	692
CCCCCCOc1ccc(NC(=O)c2cccs2)cc1	27.87	139
C=CC[N+]1(CC#Cc2cccc3ccccc23)CCCCC1.[Br-]	80.06	908
CCCCCCCCn1c(C)[n+](CC)c2cc(C(=O)OCC)ccc21.[I-]	63.77	990
COc1ccc(C2CC(=O)C3=C(C2)NC(C)=C(C(=O)OC2CCCC2)C3c2ccc([N+](=O)[O-])cc2)cc1OC (configuration not stated)	103.85	3920
Cc1cccc2c1[nH]c1nc(SCC(C)C)nnc12	36.43	152
CCOc1ccc(Nc2cc(=O)oc3ccccc23)cc1	43.94	502
O=C(c1cnsn1)N1CCCC(COc2cccc(CN3CCC(Cc4ccccc4)CC3)c2)C1 (configuration not stated)	69.41	609
CCCCSCC(O)CN1CCCCC1 (configuration not stated)	191.22	> 10000
O=C1C2=C(Nc3ccccc3SC2c2ccc(OCc3ccccc3)cc2)c2ccccc21 (configuration not stated)	23.17	58
Cc1ccc(NC(=O)C2C3C=CC4(O3)C2C(=O)N(CCCN2CCOCC2)C4C(=O)NC2CCCC(C)C2C)cc1Cl.Cl (configuration not stated)	196.54	> 10000
COc1ccc2nc(-c3ccccc3)cc(NCCN(C)C)c2c1	69.1	570
CCOc1ccc2[nH]c(=O)c(CN(CCN(CC)CC)C(=S)NCCCN(CC)CC)cc2c1	120.76	2170
CCCCn1c(NN=C2C(=O)Nc3ccccc32)nc2c1c(=O)[nH]c(=O)n2C	172.53	> 10000
O=C(Nc1ccc(C(F)(F)F)cc1)c1ccc(NCCCN2CCCCCC2)c([N+](=O)[O-])c1	74.21	450
CC(C)(C)C1CCc2[nH]c3ccccc3c(=O)c2C1 (configuration not stated)	22.13	98.3
COc1ccc(C2N(Cc3ccccc3)c3ccccc3N2Cc2ccccc2)cc1	30.79	121
CCC(=O)NC(c1ccccc1Cl)c1cc(Cl)c2cccnc2c1O (configuration not stated)	55.11	1010
COC(=O)c1cc(NC(=S)NC(=O)c2c(OC)cccc2OC)cc(C(=O)OC)c1	216.06	> 10000
Cc1ccc2cc(C)c(Nc3ccc(Cl)cc3)nc2c1	42.06	148
CCN1CCN(c2c(C(=O)c3ccccc3)cnc3cc(OC)c(OC)cc23)CC1	89.76	367
CCCc1nc2ccc(NC(=O)c3ccco3)cc2c(=O)n1Cc1ccc(-c2ccccc2)cc1	25.78	306
Cc1cc(C)nc(NC(=N)Nc2cccc(O)c2)n1	88.2	152
COc1ccc(C(c2ccc(N(C)C)cc2)c2ccc(N(C)C)cc2)cc1	172.95	> 10000
